Test results as given in ChEMBL document CHEMBL3085764, “Azole-carbodithioate hybrids as vaginal anti-Candida contraceptive agents: design, synthesis and docking studies” (Eur J Med Chem, 2013).
In brackets after ≈: the same amount, converted by molar mass.

How the values were obtained:
[1] = system: Sporothrix schenckii; experiment: Antifungal activity against Sporothrix schenckii after 48 hrs by broth microdilution technique; type: functional, organism-based
Outline: (§1)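 MIC by broth microdilution following NCCLS guidelines, in RPMI 1640 buffered with MOPS. Starting inoculum 1-5 × 10^3 CFU/mL. Plates incubated at 35 °C. MIC and IC50 read spectrophotometrically at 492 nm after 48 h.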

[2] = Growth inhibition of Lactobacillus acidophilus after 72 hrs by colony counting method
Outline: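 Rogosa SL agar plates (7.5%, 0.132% acetic acid), with or without compound, inoculated with L. acidophilus (~70 […]/10 cm²). Incubated 72 h at 37 °C in 5% CO2/95% air. Colony number and size recorded. Value = average colony size (% of control) × colony number / 100.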

[3] = system: Trichomonas vaginalis; experiment: Trichomonacidal activity against Trichomonas vaginalis after 48 hrs by trypan blue exclusion assay; type: functional; settings: read-out: MEC
Outline: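 T. vaginalis in log phase, grown in TYM with 10% FCS, vitamin mixture and penicillin/streptomycin at 37 °C. DMSO stocks ([…]) serially diluted in TYM down to 0.1 µg/mL; DMSO/TYM vehicle controls. 5 × 10^4 trophozoites added and incubated anaerobically at 37 °C. Viability checked by trypan blue from 3 to 48 h. MIC = lowest concentration killing all cells by 48 h. Three repeats.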

[4] = Spermicidal activity in human semen assessed as sperm immobilization at 0.1 % w/v up to 30 seconds by phase contrast microscopy; type: functional
[5] = Spermicidal activity in human semen assessed as sperm immobilization at 1.0 % w/v up to 30 seconds by phase contrast microscopy; type: functional
[6] = system: Candida albicans; experiment: Antifungal activity against Candida albicans clinical isolate after 48 hrs by broth microdilution technique; type: functional, organism-based; outline: as §1
[7] = system: Candida albicans; experiment: Antifungal activity against Candida albicans ATCC 10231 after 48 hrs by broth microdilution technique; type: functional, organism-based; settings: ATCC 10231, 48 h; outline: as §1
[8] = system: Candida albicans; experiment: Antifungal activity against Candida albicans clinical isolate CDRI after 48 hrs by broth microdilution technique; type: functional, organism-based; outline: as §1
[9] = system: Candida albicans; experiment: Antifungal activity against Candida albicans MTCC 183 after 48 hrs by broth microdilution technique; type: functional, organism-based; settings: MTCC 183, 48 h; outline: as §1
[10] = system: Candida parapsilosis; experiment: Antifungal activity against Candida parapsilosis ATCC 22019 after 48 hrs by broth microdilution technique; type: functional, organism-based; settings: Lodderomyces parapsilosis, ATCC 22019, 48 h; outline: as §1
[11] = system: Candida albicans; experiment: Antifungal activity against Candida albicans after 48 hrs by broth microdilution technique; type: functional, organism-based; outline: as §1
[12] = system: Klebsiella pneumoniae; experiment: Antibacterial activity against Klebsiella pneumoniae after 48 hrs by broth microdilution technique; type: functional
Outline: (§2)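 Broth microdilution following NCCLS guidelines in Mueller Hinton broth. Inoculum held at 1-5 × 10^3 cfu/mL. Plates incubated at 35 °C in a moist, dark chamber for 48 h. MIC and IC50 read spectrophotometrically at 492 nm.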

[13] = system: Staphylococcus aureus; experiment: Antibacterial activity against Staphylococcus aureus ATCC 25923 after 48 hrs by broth microdilution technique; type: functional; settings: ATCC 25923, 48 h; outline: as §2
[14] = system: Pseudomonas aeruginosa; experiment: Antibacterial activity against Pseudomonas aeruginosa ATCC BAA-427 after 48 hrs by broth microdilution technique; type: functional; settings: ATCC BAA-427, 48 h; outline: as §2
[15] = system: Escherichia coli; experiment: Antibacterial activity against Escherichia coli ATCC 9637 after 48 hrs by broth microdilution technique; type: functional; settings: ATCC 9637, 48 h; outline: as §2
[16] = system: Cryptococcus neoformans; experiment: Antifungal activity against Cryptococcus neoformans after 48 hrs by broth microdilution technique; type: functional, organism-based; outline: as §1
[17] = system: Trichophyton mentagrophytes; experiment: Antifungal activity against Trichophyton mentagrophytes after 48 hrs by broth microdilution technique; type: functional, organism-based; outline: as §1
[18] = system: HeLa; experiment: Cytotoxicity against human HeLa cells after 5 hrs by LDH assay
[19] = system: Aspergillus fumigatus; experiment: Antifungal activity against Aspergillus fumigatus after 48 hrs by broth microdilution technique; type: functional, organism-based; outline: as §1

IC50 [1]	IC50 [6]	IC50 [7]	IC50 [8]	IC50 [9]	IC50 [10]	IC50 [11]	MIC [12]	MIC [13]	MIC [14]	MIC [15]	IC50 [16]	IC50 [17]	IC50 [19]	Compound	IC50 [2]	minimal effective concentration [3]	Activity [4]	Activity [5]	IC50 [18]
> 50 µg/mL	1.53 µg/mL (≈ 7.64 µM)	3.5 µg/mL (≈ 17.5 µM)	6.17 µg/mL (≈ 30.8 µM)	5.41 µg/mL (≈ 27 µM)	1.94 µg/mL (≈ 9.68 µM)	1.29 µg/mL (≈ 6.44 µM)	≥ 50 µg/mL	≥ 50 µg/mL	≥ 50 µg/mL	≥ 50 µg/mL	3.79 µg/mL (≈ 18.9 µM)	> 50 µg/mL	–	CCCCSC(=S)n1ccnc1	45.64 µg/mL (≈ 228 µM)	> 200 µg/mL	80%	100%	48.7 µg/mL (≈ 243 µM)
5.71 µg/mL (≈ 26.6 µM)	2.12 µg/mL (≈ 9.89 µM)	5.09 µg/mL (≈ 23.7 µM)	7.64 µg/mL (≈ 35.6 µM)	4.69 µg/mL (≈ 21.9 µM)	> 50 µg/mL	1.34 µg/mL (≈ 6.25 µM)	≥ 50 µg/mL	≥ 50 µg/mL	≥ 50 µg/mL	≥ 50 µg/mL	5.57 µg/mL (≈ 26 µM)	2.02 µg/mL (≈ 9.42 µM)	23.8 µg/mL (≈ 111 µM)	CCCCSC(=S)n1ccnc1C	220 µg/mL (≈ 1030 µM)	> 200 µg/mL	0%	100%	85.5 µg/mL (≈ 399 µM)
4.34 µg/mL (≈ 27.3 µM)	> 50 µg/mL	38 µg/mL (≈ 239 µM)	> 50 µg/mL	31.2 µg/mL (≈ 196 µM)	> 50 µg/mL	1.43 µg/mL (≈ 8.98 µM)	≥ 50 µg/mL	≥ 50 µg/mL	≥ 50 µg/mL	≥ 50 µg/mL	> 50 µg/mL	> 50 µg/mL	> 50 µg/mL	CSC(=S)n1cncn1	39.54 µg/mL (≈ 248 µM)	> 200 µg/mL	0%	100%	53.7 µg/mL (≈ 337 µM)
–	–	–	–	–	–	–	–	–	–	–	–	–	–	CCCCCCCCCc1ccc(OCCOCCOCCOCCOCCOCCOCCOCCOCCO)cc1 [NONOXYNOL 9]	21 µg/mL (≈ 34 µM)	37.4 µg/mL	100%	100%	37 µg/mL (≈ 60 µM)
